According to PubChem BioAssay:
The source made the active and inactive calls.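 How the source made its calls, unless noted: active means viability at or below 10% of carrier control in both of two separate runs; inconclusive means viability at or below 10% in only one of the two runs; inactive means the rest.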

Key:
[1] = reducers of endogenous Her2 protein level, primary screen, SKBR3 breast tumor cells, AlphaScreen, ATP viability (AID 461;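 active means Her2 level under about 52% in both replicate screens, with viability over 70% of control, limit read from the data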;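 on Her2 level: lower value means less Her2 protein in the cells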;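 on viability: percent of carrier control wells set as 100% viability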); details: 18-24 h, measured here: SKBR3 viability, ATP luminescence, at 10 µM
[2] = biological target: Receptor tyrosine-protein kinase erbB-2 (Homo sapiens) (UniProt P04626); test: as above; details: 18-24 h, at 10 µM, stronger effect = lower value
[3] = SK-BR-3 cell growth inhibitors, pilot screen, 24 h, human (AID 572); details: SK-BR-3 viability, CellTiter-Glo luminescence, at 10 µM, stronger effect = lower value;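 further: compound exposure lasted between 18 and 24 h rather than exactly 24 h; 100% = carrier-treated control wells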
[4] = HUVEC growth inhibition – cell-based, human, primary screen (AID 575;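 active means viability at or below 30% in both replicate assays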;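 further: 100% = median of untreated cell wells with 0.1% DMSO on each plate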); details: HUVEC proliferation, CellTiter-Glo luminescence, 72 h; at 10 µM; stronger effect = lower value
In short: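 Test system: primary human umbilical vein endothelial cells; medium: endothelial basal medium with 2% FBS plus growth supplements; dosing: 10 µM compound only; times: 72 h treatment at 37 °C; signal: CTG luminescence; read-out: % viability relative to median vehicle-well signal on each plate; control set: vehicle and MePR control wells; plate: 384-well, collagen-coated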

[5] = growth inhibitors of H69AR lung tumor, primary screen, human, duplicate replicates (AID 580;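 active means viability at or under a set limit in both replicates, limit being median viability minus 3 SD, cut at about 48% in these data, passing the limit was not always enough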;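 further: 100% = mean luminescence of untreated wells and 0% = no signal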); details: H69AR lung tumor cells viability, ATP luminescence, 72 h; at 10 µM; stronger effect = lower value
[6] = reversal of MRP1-mediated doxorubicin resistance, pilot screen, H69AR cells, doxorubicin co-treatment (AID 601;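 active means viability loss from added drug above about 55%, and viability with drug at most 40%, in both replicates, limit read from the data, passing the limit was not always enough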); details: CellTiter-Glo, 72 h, at 10 µM; for differential viability (reversal): stronger effect = higher value
[7] = 384-well plate pilot, post-Golgi transport modulator project, inhibition of yeast transport mutant growth (AID 636; in the data active means inhibition above about 31%); details: absorbance 615 nm, about 18 h, stronger effect = higher value
[8] = growth suppression of yeast trafficking mutant, preliminary HTS, modulators of trafficking downstream of Golgi apparatus project, 1536-format plate, OD 615 nm (AID 637; in the data active means inhibition above about 30%); details: yeast transport mutant growth, absorbance 615 nm, 18 h; stronger effect = higher value
[9] = H69AR cells + 2 uM doxorubicin, measured here: viability with 2 uM doxorubicin, stronger effect = lower value
[10] = H69AR cells, compound alone cytotoxicity

Sequence of Receptor tyrosine-protein kinase erbB-2 (Homo sapiens) (P04626 whole entry, looked up): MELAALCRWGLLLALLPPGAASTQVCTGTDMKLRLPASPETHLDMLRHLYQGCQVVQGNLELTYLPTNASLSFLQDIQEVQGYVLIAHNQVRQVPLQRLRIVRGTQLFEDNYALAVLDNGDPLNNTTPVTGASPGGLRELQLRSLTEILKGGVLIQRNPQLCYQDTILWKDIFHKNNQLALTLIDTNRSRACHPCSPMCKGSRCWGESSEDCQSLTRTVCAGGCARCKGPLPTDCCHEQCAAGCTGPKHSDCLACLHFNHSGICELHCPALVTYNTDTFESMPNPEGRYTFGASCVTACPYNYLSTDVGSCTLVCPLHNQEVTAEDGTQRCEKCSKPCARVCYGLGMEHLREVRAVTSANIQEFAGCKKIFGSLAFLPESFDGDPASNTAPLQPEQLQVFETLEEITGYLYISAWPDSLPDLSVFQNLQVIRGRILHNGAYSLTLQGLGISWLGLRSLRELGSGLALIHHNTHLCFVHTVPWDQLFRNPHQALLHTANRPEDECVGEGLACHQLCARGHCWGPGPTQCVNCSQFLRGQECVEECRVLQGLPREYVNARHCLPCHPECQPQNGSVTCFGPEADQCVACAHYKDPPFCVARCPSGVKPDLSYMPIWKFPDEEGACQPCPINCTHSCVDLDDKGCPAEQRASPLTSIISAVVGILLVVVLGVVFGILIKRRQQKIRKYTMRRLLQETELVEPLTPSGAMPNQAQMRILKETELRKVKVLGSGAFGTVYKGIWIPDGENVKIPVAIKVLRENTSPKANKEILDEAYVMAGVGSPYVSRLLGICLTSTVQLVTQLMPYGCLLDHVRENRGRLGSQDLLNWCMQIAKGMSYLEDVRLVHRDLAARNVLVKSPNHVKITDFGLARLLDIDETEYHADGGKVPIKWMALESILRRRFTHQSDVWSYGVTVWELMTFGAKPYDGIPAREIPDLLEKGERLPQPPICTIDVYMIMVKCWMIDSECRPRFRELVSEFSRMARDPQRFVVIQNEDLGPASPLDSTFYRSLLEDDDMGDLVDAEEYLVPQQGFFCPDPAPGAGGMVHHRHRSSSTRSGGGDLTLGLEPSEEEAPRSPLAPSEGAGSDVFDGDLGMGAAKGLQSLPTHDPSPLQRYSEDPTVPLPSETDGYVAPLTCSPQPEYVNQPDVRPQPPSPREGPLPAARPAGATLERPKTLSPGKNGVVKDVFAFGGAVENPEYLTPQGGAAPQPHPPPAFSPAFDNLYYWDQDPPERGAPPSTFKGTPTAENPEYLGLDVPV

| SMILES | viability [1] [%] | Her2 level [2] | viability [3] | viability [4] | viability [5] | differential viability (reversal) ([6]; H69AR cells + 2 uM doxorubicin) | viability [6, 9] [%] | viability [6, 10] [%] | inhibition [7] | inhibition [8] |
| --- | --- | --- | --- | --- | --- | --- | --- | --- | --- | --- |
| C=C(c1cccc2ccccc12)P(=O)(O)O | 116 | 99.5% (inactive) | 116% (inactive) | 104% (inactive) | 92.9% (inactive) | 6.39% (inactive) | 86.5 | 92.9 | -6.45% (inactive) | 4.75% (inactive) |
| Cc1ccc2cc3cc(C(=O)N4CC(C)CC(C)C4)oc3nc2c1 (stereo not given) | 108 | 78.5% (inactive) | 108% (inactive) | 69.3% (inactive) | 89.2% (inactive) | 3.71% (inactive) | 85.5 | 89.2 | -2.47% (inactive) | -6.35% (inactive) |
| CCOc1ccc(NC(=O)CN(C)CC(=O)NC2CCCc3ccccc32)cc1OCC (stereo not given) | 83 | 88.5% (inactive) | 83% (inactive) | 100% (inactive) | 89.9% (inactive) | -7.38% (inactive) | 97.3 | 89.9 | -0.38% (inactive) | 0.33% (inactive) |
| COc1ccc(CN(C(=O)c2oc3ccccc3c2C)C2CCS(=O)(=O)C2)cc1 (stereo not given) | 86 | 112% (inactive) | 86% (inactive) | 83.6% (inactive) | 90.5% (inactive) | 8.78% (inactive) | 81.7 | 90.5 | -4.13% (inactive) | -11.1% (inactive) |
| CC1CCCCC1NC(=O)c1nn(C)c(=O)c2ccccc12 (stereo not given) | 88 | 104% (inactive) | 88% (inactive) | 90.4% (inactive) | 89.2% (inactive) | 13.3% (inactive) | 75.8 | 89.2 | -1.69% (inactive) | -10% (inactive) |
| CC(C)CCNC(=O)CCNS(=O)(=O)c1ccc(Cl)cc1 | 110 | 95% (inactive) | 110% (inactive) | 99.7% (inactive) | 94.1% (inactive) | -0.295% (inactive) | 94.4 | 94.1 | -1.71% (inactive) | -4.03% (inactive) |
| O=C(c1ccco1)N1CCN(c2ccc(Cl)cc2)CC1 | 86 | 116% (inactive) | 86% (inactive) | 95.6% (inactive) | 99.8% (inactive) | 19.1% (inactive) | 80.8 | 99.8 | -0.93% (inactive) | -5.4% (inactive) |
| O=C(CSc1nnc(Cc2cc(=O)[nH]c(=O)[nH]2)n1-c1ccccc1)NCC1CCCO1 (stereo not given) | 99 | 84.5% (inactive) | 99% (inactive) | 96.1% (inactive) | 98.4% (inactive) | 3.05% (inactive) | 95.4 | 98.4 | -6.8% (inactive) | -1.11% (inactive) |
| CCOC(=O)CNC(=O)C(Cc1ccccc1)NS(=O)(=O)c1ccc2c(c1)CCC(=O)N2 (stereo not given) | 101 | 114% (inactive) | 101% (inactive) | 92.8% (inactive) | 90.7% (inactive) | -0.925% (inactive) | 91.7 | 90.7 | 1.84% (inactive) | -5.64% (inactive) |
| COC(=O)CCc1c(C)c(C#N)c2nc3ccccc3n2c1N1CCCC1 | 100 | 84% (inactive) | 100% (inactive) | 98.1% (inactive) | 73.2% (inactive) | 45.5% (inactive) | 27.7 | 73.2 | -8.24% (inactive) | 8.67% (inactive) |
| COc1ccc(OC)c(C2/C(=C(\O)c3ccc4c(c3)OCCO4)C(=O)C(=O)N2CCCN(C)C)c1 (stereo not given) | 102 | 76.5% (inactive) | 102% (inactive) | 111% (inactive) | 101% (inactive) | 9.38% (inactive) | 91.3 | 101 | -4.05% (inactive) | -3.81% (inactive) |
| CCOC(=O)c1ccc(S(=O)(=O)NC2CCCCCCC2)n1C | 113 | 70% (inactive) | 113% (inactive) | 86.9% (inactive) | 104% (inactive) | -3.18% (inactive) | 107 | 104 | -1.49% (inactive) | 1.11% (inactive) |
| O=C(CCCN1C(=O)c2ccccc2C1=O)Oc1ccc(F)cc1 | 98 | 98% (inactive) | 98% (inactive) | 98.2% (inactive) | 94.8% (inactive) | 9.54% (inactive) | 85.2 | 94.8 | -5.47% (inactive) | 1.29% (inactive) |
| COc1ccc(N2CCN(C(c3cccs3)C(C)NC(=O)c3ccco3)CC2)cc1 (stereo not given) | 90 | 76.5% (inactive) | 90% (inactive) | 82.1% (inactive) | 86.3% (inactive) | -4.01% (inactive) | 90.3 | 86.3 | -4.53% (inactive) | -0.16% (inactive) |
| CCC(c1nnnn1C(C)(C)C)N1CCN(C2CCCC2)CC1 (stereo not given) | 98.5 | 114% (inactive) | 98.5% (inactive) | 103% (inactive) | 107% (inactive) | 17.5% (inactive) | 89.3 | 107 | 1.2% (inactive) | 4.59% (inactive) |
| COC(=O)C(O)(CC(=O)c1ccc(OC)cc1)C(F)(F)F (stereo not given) | 100 | 98% (inactive) | 100% (inactive) | 91.5% (inactive) | 95.9% (inactive) | 0.63% (inactive) | 95.3 | 95.9 | -1.33% (inactive) | -5% (inactive) |
| Cc1ccc(-c2[nH]nc3c2C(c2ccc(OC(=O)N4CCOCC4)cc2)C(C#N)=C(N)O3)cc1 (stereo not given) | 89 | 93% (inactive) | 89% (inactive) | 106% (inactive) | 85.5% (inactive) | -10.4% (inactive) | 96 | 85.5 | -5.26% (inactive) | -11.4% (inactive) |
| CCOCCCNC(=O)C1CCC(=O)N1CCc1ccccc1 (stereo not given) | 100 | 95.5% (inactive) | 100% (inactive) | 84.7% (inactive) | 98.3% (inactive) | -12.8% (inactive) | 111 | 98.3 | -3.42% (inactive) | -5.32% (inactive) |
| O=c1c2ccccc2nc(SCc2cccc(F)c2)n1Cc1ccco1 | 104 | 97.5% (inactive) | 104% (inactive) | 87.6% (inactive) | 84.2% (inactive) | 1.36% (inactive) | 82.8 | 84.2 | -5.33% (inactive) | -0.63% (inactive) |
| Cc1nnc2n(-c3ccccc3)c(=O)c3c4c(sc3n12)CCCC4 | 79.5 | 115% (inactive) | 79.5% (inactive) | 96.2% (inactive) | 85.6% (inactive) | 33.2% (inactive) | 52.4 | 85.6 | -7.47% (inactive) | 0.33% (inactive) |
| CCOC(=O)C1CCN(c2c(N(C)Cc3ccco3)c(=O)c2=O)CC1 | 78 | 105% (inactive) | 78% (inactive) | 93% (inactive) | 104% (inactive) | 15% (inactive) | 88.9 | 104 | 0.13% (inactive) | -5.5% (inactive) |
| OC(COc1ccc2ccccc2c1)CN1CCOCC1 (stereo not given) | 98.5 | 87% (inactive) | 98.5% (inactive) | 82.6% (inactive) | 81.5% (inactive) | -2.29% (inactive) | 83.8 | 81.5 | 1.56% (inactive) | 0.66% (inactive) |
| Cc1ccc(CCC(=O)Nc2ccc(S(N)(=O)=O)cc2)o1 | 87.5 | 116% (inactive) | 87.5% (inactive) | 98.4% (inactive) | 109% (inactive) | 7.87% (inactive) | 101 | 109 | 1.33% (inactive) | 6.23% (inactive) |
| COc1ccc(C2c3c(-c4ccccc4O)n[nH]c3C(=O)N2CCc2ccc(OC)c(OC)c2)cc1 (stereo not given) | 112 | 95.5% (inactive) | 112% (inactive) | 60.3% (inactive) | 68.5% (inactive) | 57.9% (active) | 10.6 | 68.5 | -2.89% (inactive) | 6.94% (inactive) |
| COC(=O)C(C)C1Sc2ccccc2NC1=O (stereo not given) | 121 | 100% (inactive) | 121% (inactive) | 119% (inactive) | 93.9% (inactive) | 12.1% (inactive) | 81.8 | 93.9 | -7.7% (inactive) | 2.83% (inactive) |
| COc1ccc(C2CC(=O)c3c(C)nc(N4CCN(c5ccccc5)CC4)nc3C2)cc1 (stereo not given) | 90 | 88% (inactive) | 90% (inactive) | 98.5% (inactive) | 97.3% (inactive) | 19% (inactive) | 78.3 | 97.3 | 0.79% (inactive) | -5.9% (inactive) |
| CN(C=O)CP(=O)(O)CCN1CCCC1=O | 126 | 121% (inactive) | 126% (inactive) | 104% (inactive) | 99.4% (inactive) | 7.19% (inactive) | 92.2 | 99.4 | -4.47% (inactive) | 0.66% (inactive) |
| COc1cccc(NC(=O)Cc2nnc(SCC(=O)c3ccccc3)n2C)c1 | 92 | 83.5% (inactive) | 92% (inactive) | 85% (inactive) | 68.1% (inactive) | 8.65% (inactive) | 59.4 | 68.1 | -2.24% (inactive) | -3.49% (inactive) |
| CS(=O)(=O)N1CCN(c2ccccc2NC(=O)c2ccc(-c3ccc(Cl)cc3Cl)o2)CC1 | 78.5 | 96.5% (inactive) | 78.5% (inactive) | 76.7% (inactive) | 86.4% (inactive) | 10.2% (inactive) | 76.2 | 86.4 | -2.93% (inactive) | -3.49% (inactive) |
